According to the array DNA melting data of Ke et al. (doi:10.1101/2024.01.08.574731):

Legend:
[1] = folding enthalpy; higher = less favourable; fluorescence melt of hairpins on a sequencing array, two-state fit; conditions: sodium 0.088 M
Summary of the method: (§1)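 Library hairpins on a sequenced MiSeq flow cell carried annealed Cy3 and quencher oligos, and their Cy3 fluorescence was imaged in 50 mM Na-HEPES pH 8.0 with 25 mM NaCl, in 2.5 °C steps up to 60 °C. Signals were normalised to Cy3 before quenching and to control constructs. Melting temperature and folding enthalpy were obtained from bootstrapped two-state fits, combined by inverse-variance weighting across four replicates, and the fitted temperatures were then raised by 9.35 °C to match UV melts.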

[2] = melting temperature; fluorescence melt of hairpins on a sequencing array, two-state fit, raised by 9.35 °C to match UV melts; conditions: sodium 0.088 M
Summary of the method: as §1

Row | Sequence | folding enthalpy [1] [kcal/mol] | Tm [2] [°C]
1 | GATCGCTTAGGCGATC ((((((....)))))) | -32.1 | 68.6
2 | TCCATGAAAATGGA (((((....))))) | -17.1 | 42.2
3 | GATCACATGCGTGATC ((((((....)))))) | -38.4 | 57.8
4 | GACCCACGAAAGTGCGTC (((.(((....))).))) | -26.1 | 46.7
5 | GTGCTTTCGAAAGAACAC (((..(((....)))))) | -19.8 | 36.7
6 | GTTCGTCGAAAGACAAAC (((.(((....))).))) | -16.6 | 41.2
7 | GGGCTCGAAAGAGTTCCC ((((((....)))..))) | -21 | 43.5
8 | GATCCCTTACGGGATC ((((((....)))))) | -38.9 | 61.5
9 | GCAACCGAAAGGTCCTGC ((((((....)))..))) | -9.82 | 27.9
10 | GATCTCGGAAACAAGATC (((((.(....).))))) | -15 | 29
11 | CGTCTCGGAAACGATACG (((.(((....))).))) | -38 | 42.9
12 | GATCCCGCATGGGATC ((((((....)))))) | -32.9 | 68
13 | GATCAGTTGTCTGATC ((((((....)))))) | -39.2 | 50.5
14 | CGTACGGAAACGTGTACG ((((((....)))..))) | -25.2 | 41.5
15 | GATCTCATATGAGATC ((((((....)))))) | -43.8 | 54.2
16 | GTGGGCGAAAGCCTGCAC ((((((....)))..))) | -12.4 | 45.3
17 | GTAGGGCGAAAGCCTAC (((.(((....)))))) | -14.1 | 51.8
18 | GCCCCCGAAAGGGGTGGC ((((((....)))..))) | -12.8 | 56.6
19 | GGAAACGGAAACATTTCC (((((.(....).))))) | -28.4 | 31.3
20 | GGAGTAACGAAAGTTTCC (((..(((....)))))) | -16.6 | 30.7
21 | GATCTTAAACAAGATC ((((((....)))))) | -24.9 | 38.7
22 | GCTAGGCGAAAGCCAGC (((.(((....)))))) | -21.7 | 62.9
23 | GAATGGAAACATTC (((((....))))) | -24.9 | 40.6
24 | GGCGGAACGAAAGTTGCC (((..(((....)))))) | -19.5 | 47.6

Row | Sequence | folding enthalpy [1] [kcal/mol] | Tm [2] [°C]
25 | GAGCTCCGAAAGGAACTC (((.(((....))).))) | -27.5 | 50.6
26 | GTTGGCCGAAAGGCAAC (((.(((....)))))) | -16.8 | 53.9
27 | GGGGTCGGAAACGACTCC ((.((((....)))).)) | -34.4 | 59.5
28 | GACTCCGAAAGGAAGGTC ((((((....)))..))) | -22.1 | 38.3
29 | GGGCGCGAAAGCGCACCC ((((((....)))..))) | -9.21 | 66.3
30 | GGTTCAGGAAACTGGATC (.(.(((....))).).) | -10.2 | 30
31 | GACTCTGCGAAAGCAGTC (((..(((....)))))) | -7.87 | 32.2
32 | GATCGGAATGCCGATC ((((((....)))))) | -33.7 | 54.9
33 | GATCCGGACTCGGATC ((((((....)))))) | -49.4 | 59.2
34 | GCAATACGAAAGTAGTGC (((.(((....))).))) | -43.8 | 54.7
35 | GCGCTCGGAAACAAGCGC (((((.(....).))))) | -46.7 | 55.9
36 | CGCACGGAAACGTAGGCG ((((((....)))..))) | -30.6 | 46.3
37 | GTGAGTTCGAAAGAACAC (((..(((....)))))) | -15.4 | 44.6
38 | GCACTGGGAAACCAGCAC (..((((....))))..) | -10.1 | 27.3
39 | GGCTCCGAAAGGAAGCC ((((((....))).))) | -37.7 | 64.1
40 | GTATGTGGAAACACATGC (.(((((....))))).) | -24.3 | 47.9
41 | GGAGCCGAAAGGCTTTCC ((((((....)))..))) | -7.92 | 43.8
42 | GCAGGGAAACCTGC (((((....))))) | -28.1 | 62.7
43 | GGTGCCGAAAGGCCTACC ((((((....)))..))) | -10.7 | 39.6
44 | GCTGAGCGAAAGCTTTGC ((..(((....)))..)) | -19.1 | 47.9
45 | GTCAGAGCGAAAGCTGAC (((..(((....)))))) | -26.4 | 49.3
46 | GGTACACCGAAAGGTACC (((..(((....)))))) | -20.5 | 41.1
47 | GTAGTAGAAATACTAC ((((((....)))))) | -26.1 | 43.1
48 | AACAAGAAATTGTT (((((....))))) | -7.18 | 23.3

Row | Sequence | folding enthalpy [1] [kcal/mol] | Tm [2] [°C]
49 | GCATGGCGAAAGCGAGGC ((.(.((....)).).)) | -19 | 47.3
50 | GCGACGCGAAAGCATGGC ((.(.((....)).).)) | -9.76 | 40.4
51 | GCGTGAAAACGC ((((....)))) | -32.6 | 58.5
52 | GTAAAAGGAAACTTTTGC (.(((((....))))).) | -24.1 | 33.5
53 | GCCTACGAAAGTAGTGGC ((((((....)))..))) | -24.3 | 48.4
54 | GGAGACCGAAAGGTGTCC (((.(((....))).))) | -40.8 | 58.9
55 | GATCTCGGTGGAGATC ((((((....)))))) | -4.26 | 68.6
56 | CGGGGGCGGAAACGCCCG (((..(((....)))))) | -6.12 | 52.2
57 | GTAAGGGCGAAAGCCTAC (((..(((....)))))) | -8.85 | 29.7
58 | GGCAAGAAATTGCC (((((....))))) | -33.2 | 53
59 | GTGATACGAAAGTAACAC (((.(((....))).))) | -34.1 | 47.6
60 | GTAAATGGAAACATTTGC (.(((((....))))).) | -28.9 | 38.6
61 | GAGCGGGGAAACCCACTC (((.(((....))).))) | -28.4 | 46.2
62 | GCGAGACTTCGC ((((....)))) | -10.4 | 56.6
63 | GATCCCCGCTGGGATC ((((((....)))))) | -32.9 | 61.8
64 | GTAGTCCGAAAGGAATAC (((.(((....))).))) | -37.6 | 49.7
65 | GATTCGAAAGAATC (((((....))))) | -29.7 | 51.5
66 | GATCGTCGAAACGATC ((((((....)))))) | -38.3 | 53.5
67 | GATCAGCGTGCTGATC ((((((....)))))) | -37.1 | 67.2
68 | CGCGGACGCTCCGCG ((((((...)))))) | -31.7 | 66.6
69 | GTCGTCGGAAACGACGGC (.(((((....))))).) | -25.2 | 65.5
70 | GCGACTAGTCGC ((((....)))) | -28.9 | 65.2
71 | GATCTAGCAGTAGATC ((((((....)))))) | -31.2 | 43.2
72 | GAACTCCGAAAGGAATTC (((.(((....))).))) | -25.9 | 37.5

Row | Sequence | folding enthalpy [1] [kcal/mol] | Tm [2] [°C]
73 | GCGTAAAACGC ((((...)))) | -21.7 | 52.9
74 | GGTCGCCGAAAGGCTACC (((.(((....))).))) | -21.2 | 54.4
75 | GATTCTGGAAACAGAACC (.(((((....))))).) | -17.6 | 33.6
76 | GCTCAGCGAAAGCTTTGC ((..(((....)))..)) | -14.4 | 38.6
77 | GTGTCAGGAAACTGATGC (..((((....))))..) | -21.1 | 38.3
78 | GCGTAGCGAAAGCAAGGC ((.(.((....)).).)) | -7.5 | 35.5
79 | GATCTACACATAGATC ((((((....)))))) | -44.3 | 43.2
80 | GATCCGATTCGGATC ((((((...)))))) | -39.2 | 58.3
81 | GAGTGCGAAAGCAACCTC ((((((....)))..))) | -13.5 | 37.7
82 | GCGACTAATCGC ((((....)))) | -24.2 | 47.2
83 | GATTACGAAAGTAAAATC ((((((....)))..))) | -17.6 | 28.5
84 | GCCTTAGCGAAAGCTGGC (((..(((....)))))) | -21 | 51.5
85 | GCATCGCGAAAGCAAGGC ((.(.((....)).).)) | -12.7 | 39.6
86 | GACGGGGCGAAAGCCGTC (((..(((....)))))) | -15.6 | 55.2
87 | GGTCGGGGAAACCCGGTC (..((((....))))..) | -14.8 | 45.5
88 | GCATTACGAAAGTATGC (((.(((....)))))) | -26.9 | 48.7
89 | GCTAGCCGAAAGGCGAGC (((.(((....))).))) | -30.9 | 67.2
90 | GGATTAGGAAACCAATCC (((((.(....).))))) | -34 | 34.4
91 | GATATTGAAAAATATC ((((((....)))))) | -22.6 | 37
92 | CGACTCGGAAACGATCG (((.(((....)))))) | -31.8 | 40.5
93 | TGGGGGAAACCCCA (((((....))))) | -17.2 | 53.5
